Test results published in ChEMBL document CHEMBL1158389, “Highly twisted adamantyl arotinoids: synthesis, antiproliferative effects and RXR transactivation profiles” (Eur J Med Chem, 2009).
The source made the active and inactive calls. No cut-off for these calls is given here.

Columns and labels:
Jurkat [1] = experiment: Antiproliferative activity against human Jurkat T cells at 62.5 nM after 48 hrs by MTT assay; assay type: functional, cell-based
Outline: (§1)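 Jurkat T cells were resuspended at 10^5 cells/mL in RPMI with 0.5% FBS (10,000/well) and seeded immediately before dosing at 62.5 nM–2 μM for two days. Viability was read by MTT (4 h, 37 °C), formazan dissolved in 10% SDS/10 mM HCl, A595 with cell-free background subtracted. Values are relative to DMSO controls (≤0.1% v/v); at least two experiments in triplicate.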

Jurkat [2] = experiment: Antiproliferative activity against human Jurkat T cells after 48 hrs by MTT assay
[3] = molecular target: T1, Retinoic acid receptor RXR-alpha (Mus musculus, UniProt P28700); experiment: Transactivation of Gal4-LBD fused mouse RXRalpha (218 to 467) transfected in african green monkey CV1 cells assessed as luciferase activity at after 6 hrs by Dual-light chemiluminescent assay; assay type: cell-based, CV-1
T1 sequence (P28700 whole entry): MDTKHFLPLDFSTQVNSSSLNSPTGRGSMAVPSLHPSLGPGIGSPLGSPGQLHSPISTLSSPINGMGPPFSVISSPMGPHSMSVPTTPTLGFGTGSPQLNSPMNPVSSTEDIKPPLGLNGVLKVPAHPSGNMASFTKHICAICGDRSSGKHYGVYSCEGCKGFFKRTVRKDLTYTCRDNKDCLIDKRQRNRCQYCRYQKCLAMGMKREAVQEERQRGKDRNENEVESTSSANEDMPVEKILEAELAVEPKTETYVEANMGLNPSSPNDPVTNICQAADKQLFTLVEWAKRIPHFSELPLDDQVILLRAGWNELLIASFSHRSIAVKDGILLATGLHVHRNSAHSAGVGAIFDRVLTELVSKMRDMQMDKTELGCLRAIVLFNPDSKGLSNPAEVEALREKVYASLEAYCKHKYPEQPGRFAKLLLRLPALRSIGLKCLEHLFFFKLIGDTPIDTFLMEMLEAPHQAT

[4] = molecular target: T2, Retinoic acid receptor RXR-alpha (Mus musculus) (UniProt P28700); experiment: Transactivation of Gal4-LBD fused mouse RXRalpha (218 to 467) transfected in african green monkey CV1 cells assessed as luciferase activity at 2 uM after 6 hrs by Dual-light chemiluminescent assay relative to LGD1069; assay type: cell-based; details: CV-1
T2 sequence (whole entry): T1 sequence (P28700 whole entry)

SK-OV-3 = experiment: Antiproliferative activity against human SKOV3 cells at 4 uM after 48 hrs by MTT assay; assay type: functional; details: SK-OV-3, 48 h
Outline: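 Epithelial cancer lines came from ATCC and were seeded the day before in complete medium: PC-3, SkOV3 and A549 at 3,000/well; MiaPaCa-2 and BxPC-3 at 4,000; T-47D and MDA-MB-468 at 5,000. Medium was switched to 0.5% FBS just before exposure to 4 μM. Read-out was MTT (4 h, 37 °C), SDS/HCl solubilisation, A595 minus cell-free blank. Growth inhibition was taken versus DMSO (≤0.1% v/v) controls, ≥2 experiments in triplicate.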

[5] = molecular target: T2, Retinoic acid receptor RXR-alpha (Mus musculus); experiment: Transactivation of Gal4-LBD fused mouse RXRalpha (218 to 467) transfected in african green monkey CV1 cells assessed as luciferase activity at 2 uM after 6 hrs by Dual-light chemiluminescent assay relative to 9-cis-retinoic acid; assay type: cell-based; details: CV-1
Outline: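 Transfected CV-1 cells carried Gal4-LBD constructs: hRARα 156–462, hRARβ 169–448, hRARγ 178–454 or mRXRα 218–467. Transfection used 10 ng Gal4-LBD, 100 ng UAS-luciferase and 25 ng β-gal vector. After 16 h the medium was changed to 5% charcoal-treated FBS. Cells were stimulated with 2 μM analog for 6 h (RARα, RARβ, RXRα) or 20 h (RARγ). Reference agonists were 1 μM atRA (RARα) and 1 μM 9cRA (RXRα). Luciferase and β-galactosidase were read by chemiluminescence.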

Jurkat [6] = experiment: Induction of apoptosis in human Jurkat T cells assessed as induction of DEVDase activity at 4 uM after 4 hrs by fluorescence assay; assay type: functional, cell-based
Outline: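 Jurkat cells (40,000/well, 10^6 cells/mL, RPMI with 0.5% FBS) were treated for 4 h; controls got 0.1% DMSO. Lysis was in CE buffer (PIPES pH 7, NP-40, cytochalasin B, protease inhibitors) for 30 min at 4 °C. Lysates were mixed with 2x caspase buffer (HEPES pH 7.4, CHAPS, sucrose) holding 100 μM Ac-DEVD-AFC and incubated at 37 °C for 30 min. AFC was read every 2 min, ex 390/em 510 nm.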

Jurkat [7] = experiment: Antiproliferative activity against human Jurkat T cells at 2 uM after 48 hrs by MTT assay; assay type: functional, cell-based; outline: as §1

| SMILES | Activity (Jurkat [1]) | IC50 (Jurkat [2]) [nM] | EC50 [3] [nM] | Activity [4] [%] | inhibition at 4 µM (SK-OV-3) [%] | Activity [5] [%] | Activity (Jurkat [6]) | Activity (Jurkat [7]) |
| --- | --- | --- | --- | --- | --- | --- | --- | --- |
| COCCOCOc1cc(C)c(-c2ccc3cc(C(=O)O)ccc3c2Cl)cc1C12CC3CC(CC(C3)C1)C2 | inactive | 707 | 667 | 45 | 71.2 | 45 | Active |  |
| COCCOCOc1cc(C)c(-c2ccc(CC(=O)O)cc2Cl)cc1C12CC3CC(CC(C3)C1)C2 |  |  | 1140 |  | 19.1 |  |  | Active |
